Source: ChEMBL document CHEMBL4811235, “Design, synthesis, biological evaluation and structure-activity relationship study of quinazolin-4(3H)-one derivatives as novel USP7 inhibitors” (Eur J Med Chem, 2021)
Each block holds one compound with its values, some of them ahead of it. Activity calls are given as the source filed them. The rule behind the calls is not given here.

Tests used:
[1] = biological target: T1, Ubiquitin carboxyl-terminal hydrolase 7 (Homo sapiens, UniProt Q93009); assay: Inhibition of USP7 in human BGC-823 cells assessed as upregulation of p21 protein expression by Western blot analysis; type: cell-based
Target sequence in this assay (Q93009 whole entry, looked up, the tested form may be a part): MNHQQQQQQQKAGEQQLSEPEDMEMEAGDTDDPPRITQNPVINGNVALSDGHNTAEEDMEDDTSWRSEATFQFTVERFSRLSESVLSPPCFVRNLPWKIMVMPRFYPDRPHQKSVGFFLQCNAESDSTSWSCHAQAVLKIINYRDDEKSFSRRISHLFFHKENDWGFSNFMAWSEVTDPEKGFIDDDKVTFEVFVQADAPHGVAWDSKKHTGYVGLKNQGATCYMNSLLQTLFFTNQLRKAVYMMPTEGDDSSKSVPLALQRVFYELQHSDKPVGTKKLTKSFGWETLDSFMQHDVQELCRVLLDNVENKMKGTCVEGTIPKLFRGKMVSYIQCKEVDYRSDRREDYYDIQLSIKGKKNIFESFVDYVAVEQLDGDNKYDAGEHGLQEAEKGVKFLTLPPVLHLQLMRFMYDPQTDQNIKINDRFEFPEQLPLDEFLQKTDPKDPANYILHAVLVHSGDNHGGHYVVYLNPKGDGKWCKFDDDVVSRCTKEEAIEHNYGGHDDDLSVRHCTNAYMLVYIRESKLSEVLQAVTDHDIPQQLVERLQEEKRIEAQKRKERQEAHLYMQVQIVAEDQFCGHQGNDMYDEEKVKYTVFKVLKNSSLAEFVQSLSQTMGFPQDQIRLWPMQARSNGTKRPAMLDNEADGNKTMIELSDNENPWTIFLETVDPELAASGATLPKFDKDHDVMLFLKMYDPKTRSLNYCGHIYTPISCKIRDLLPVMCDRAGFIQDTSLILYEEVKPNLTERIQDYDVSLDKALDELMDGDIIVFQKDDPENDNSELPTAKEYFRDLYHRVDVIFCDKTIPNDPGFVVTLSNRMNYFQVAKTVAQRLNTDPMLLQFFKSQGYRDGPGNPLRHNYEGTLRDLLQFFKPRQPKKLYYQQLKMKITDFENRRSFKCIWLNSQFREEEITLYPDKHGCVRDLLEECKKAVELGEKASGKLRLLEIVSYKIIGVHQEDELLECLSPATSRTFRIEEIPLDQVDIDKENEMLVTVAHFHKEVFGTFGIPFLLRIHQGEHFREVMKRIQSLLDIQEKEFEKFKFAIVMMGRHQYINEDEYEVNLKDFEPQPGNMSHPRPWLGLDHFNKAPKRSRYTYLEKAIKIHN

[2] = biological target: T1, Ubiquitin carboxyl-terminal hydrolase 7; assay: Inhibition of recombinant USP7 catalytic domain (unknown origin) using UbA10 as substrate incubated with substrate for 75 mins followed by compound addition and measured after 1 hr by TR-FRET assay
Procedure, shortened: (§1)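 TR-FRET deubiquitinase assay. The recombinant USP7 catalytic domain was mixed with compound (from 2.5 mM DMSO stocks) in 50 mM HEPES pH 7.5 with 0.01% Triton X-100 for 10 min at 25 °C. The substrate was GST- and biotin-tagged Ub-A10, incubated for 75 min at 37 °C. Streptavidin-d2/anti-GST-Eu detection reagents were then added for 1 h at 25 °C and the signal read at […]/em 665 nm. IC50 came from regression.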
Target sequence in this assay (Q93009 whole entry, the tested form may be a part): as the sequence (Q93009 whole entry, looked up, the tested form may be a part) above

[3] = biological target: T1, Ubiquitin carboxyl-terminal hydrolase 7; assay: Inhibition of recombinant USP7 catalytic domain (unknown origin) using UbA10 as substrate incubated with substrate for 75 mins followed by compound addition and measured after 1 hr by TR-FRET assay relative to control; design: concentration or dose not given beside the values; procedure, shortened: as §1
Target sequence in this assay (Q93009 whole entry, looked up, the tested form may be a part): as above

[4] = system: MGC-803; assay: Cytotoxicity against human MGC-803 cells incubated for 4 hrs by MTT assay; type: functional, cell-based; details: for IC50: MGC-803, 4 h
Procedure, shortened: (§2)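 MTT assay. Compounds were dissolved in DMSO and tested at […] in triplicate. Cells were incubated with MTT at 37 °C for 4 h, the medium was replaced with DMSO, and absorbance was read at 490 nm. IC50 values came from regression.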

[5] = system: BGC-823; assay: Cytotoxicity against human BGC-823 cells incubated for 4 hrs by MTT assay; type: functional, cell-based; procedure, shortened: as §2
[6] = system: BGC-823; assay: Cytotoxicity against human BGC-823 cells at 50 uM incubated for 4 hrs by MTT assay relative to control; type: functional
[7] = system: MGC-803; assay: Inhibition of colony formation in human MGC-803 cells after 7 days by crystal violet staining based assay; type: functional, cell-based; details: time 7.0 day
Procedure, shortened: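 Clonogenic assay: MGC-803 cells in log phase were seeded at 200 cells per well, allowed to attach for 12 h at 37 °C in 5% CO2, then exposed to the indicated concentrations or to DMSO for 7 days. Colonies were fixed with 4% paraformaldehyde and stained with 0.1% crystal violet for 15 min.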

[8] = system: MGC-803; assay: Induction of cell cycle arrest in human MGC-803 cells assessed as accumulation of cells at G0/G1 phase incubated for 72 hrs by propidium iodide staining based flow cytometry; type: functional
Procedure, shortened: (§3)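 Cell cycle: MGC-803 cells were treated with various compound concentrations for 72 h, harvested, washed in PBS at 4 °C, and stained with a commercial PI cell-cycle kit following its instructions. DNA content was analysed by flow cytometry.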

[9] = system: MGC-803; assay: Induction of cell cycle arrest in human MGC-803 cells assessed as accumulation of cells at S phase incubated for 72 hrs by propidium iodide staining based flow cytometry; type: functional; procedure, shortened: as §3
[10] = system: MGC-803; assay: Cytotoxicity against human MGC-803 cells at 50 uM incubated for 4 hrs by MTT assay relative to control; type: functional
[11] = biological target: T1, Ubiquitin carboxyl-terminal hydrolase 7; assay: Inhibition of USP7 in human MGC-803 cells assessed as decrease in MDM2 protein level by Western blot analysis; type: cell-based; details: time 0.5-7 hrs, TDE = time-dependent effect
Target sequence in this assay (Q93009 whole entry, looked up, the tested form may be a part): as above

[12] = biological target: T1, Ubiquitin carboxyl-terminal hydrolase 7; assay: Inhibition of USP7 in human MGC-803 cells assessed as increase in p53 expression level at 2.5 to 10 uM by Western blot analysis; type: cell-based; details: dose 2.5-10 µM
Target sequence in this assay (Q93009 whole entry, looked up, the tested form may be a part): as above

[13] = biological target: T1, Ubiquitin carboxyl-terminal hydrolase 7; assay: Inhibition of USP7 in human MGC-803 cells assessed as increase in p21 expression level at 2.5 to 10 uM by Western blot analysis; type: cell-based; details: dose 2.5-10 µM
Target sequence in this assay (Q93009 whole entry, looked up, the tested form may be a part): as above

[14] = biological target: T1, Ubiquitin carboxyl-terminal hydrolase 7; assay: Binding affinity to recombinant USP7 (208 to 560 residues) (unknown origin) assessed as dissociation constant by biolayer interferometry
Target sequence in this assay (Q93009 whole entry, the tested form may be a part): as the sequence (Q93009 whole entry, looked up, the tested form may be a part) above

[15] = biological target: T1, Ubiquitin carboxyl-terminal hydrolase 7; assay: Inhibition of N-terminal His-FLAG-tagged human USP7 (2 to 1102 residues) expressed in baculovirus infected Sf9 cells using Ub-AMC as substrate preincubated with enzyme for 40 mins followed by substrate addition for 30 mins by fluorescence plate reader analysis
Procedure, shortened: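 USP7 activity with a commercial Ub-AMC inhibitor screening kit. Compound working solutions were made in 1X buffer containing 6.5 mM DTT. USP7 was added and preincubated for 40 min at 25 °C. Ub-AMC, diluted 800-fold, was added for 30 min at 25 °C. Fluorescence was read at ex 360/em 460 nm, and IC50 came from regression.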
Target sequence in this assay (Q93009 whole entry, the tested form may be a part): as the sequence (Q93009 whole entry, looked up, the tested form may be a part) above

inhibition [1]: Dose-Dependent Effect
Structure (SMILES): CC(CC(=O)N1CCC(O)(Cn2cnc3cc(NCCN4CCCC4)ccc3c2=O)CC1)c1ccccc1 (stereo not given)

IC50 [2]: 16.4 µM
Structure (SMILES): O=C(CCc1ccccc1)N1CCC(O)(Cn2cnc3cc(NCCO)ccc3c2=O)CC1

IC50 [2]: 27.4 µM
Structure (SMILES): O=C(CCc1ccccc1)N1CCC(O)(Cn2cnc3cc(Br)ccc3c2=O)CC1

IC50 [2]: 4.86 µM | inhibition [11]: Tde | inhibition [12]: Active | inhibition [13]: Active | Kd [14]: 77 µM | IC50 [15]: 5.05 µM
Structure (SMILES): O=C(CCc1ccccc1)N1CCC(O)(Cn2cnc3cc(NCCN4CCCC4)ccc3c2=O)CC1
inhibition [7]: Active | Activity [8]: Active | Activity [9]: Active | inhibition at 50 µM [10]: 31% | inhibition at 50 µM [6]: 28.4%

inhibition [3]: 45.9%
Structure (SMILES): COc1ccccc1CNc1ccc2c(=O)n(CC3(O)CCN(C(=O)CCc4ccccc4)CC3)cnc2c1

inhibition [3]: 49.1%
Structure (SMILES): O=C(CCc1ccccc1)N1CCC(O)(Cn2cnc3cc(NCc4ccccc4Cl)ccc3c2=O)CC1
IC50 [4]: 29.7 µM | IC50 ([5]; BGC-823, 4 h): 43.1 µM | inhibition at 50 µM [10]: 86.7% | inhibition at 50 µM [6]: 58.2%

IC50 [2]: 15.3 µM
Structure (SMILES): O=C(CCc1ccccc1)N1CCC(O)(Cn2cnc3cc(NCCc4ccccc4)ccc3c2=O)CC1
IC50 [4]: 32.1 µM | Activity [5]: Active | inhibition at 50 µM [6]: 54%

IC50 [2]: 6.79 µM
Structure (SMILES): CC(CC(=O)N1CCC(O)(Cn2cnc3cc(Cl)ccc3c2=O)CC1)c1ccccc1 (stereo not given)

IC50 [2]: 23.1 µM
Structure (SMILES): O=C(CCc1ccccc1)N1CCC(O)(Cn2cnc3cc(Cl)ccc3c2=O)CC1
Activity [4]: inactive | Activity [5]: inactive | inhibition at 50 µM [10]: 31.4% | inhibition at 50 µM [6]: 8.45%

IC50 [2]: 1.54 µM | inhibition [1]: Dose-Dependent Effect | IC50 [15]: 0.595 µM
Structure (SMILES): CC(CC(=O)N1CCC(O)(Cn2cnc3cc(NCCN(C)C)ccc3c2=O)CC1)c1ccccc1 (stereo not given)

inhibition [3]: 49.9%
Structure (SMILES): O=C(CCc1ccccc1)N1CCC(O)(Cn2cnc3cc(NCc4ccc(Cl)cc4)ccc3c2=O)CC1

IC50 [2]: 5.98 µM | inhibition [1]: Dose-Dependent Effect
Structure (SMILES): CN(C)CCNc1ccc2c(=O)n(CC3(O)CCN(C(=O)CCc4ccccc4)CC3)cnc2c1

inhibition [3]: 22.7%
Structure (SMILES): O=C(COc1ccccc1)N1CCC(O)(Cn2cnc3cc(Cl)ccc3c2=O)CC1

IC50 [2]: 9.8 µM
Structure (SMILES): O=C(CCc1ccccc1)N1CCC(O)(Cn2cnc3cc(NCc4ccco4)ccc3c2=O)CC1

IC50 [2]: 37 µM
Structure (SMILES): O=C(CCc1ccccc1)N1CCC(O)(Cn2cnc3cc(NCCN4CCCCC4)ccc3c2=O)CC1

inhibition [3]: 32.6%
Structure (SMILES): O=C(/C=C/c1ccccc1)N1CCC(O)(Cn2cnc3cc(Cl)ccc3c2=O)CC1

inhibition [3]: 18.6%
Structure (SMILES): O=C(c1ccccc1)N1CCC(O)(Cn2cnc3cc(Cl)ccc3c2=O)CC1

Further lines, the compound ahead of its results:

Structure (SMILES): O=C(COc1cccc2ccccc12)N1CCC(O)(Cn2cnc3cc(Cl)ccc3c2=O)CC1
inhibition [3]: 9.83% | Activity [4]: Active | Activity [5]: Active

Structure (SMILES): O=C(c1ccc([N+](=O)[O-])cc1)N1CCC(O)(Cn2cnc3cc(Cl)ccc3c2=O)CC1
inhibition [3]: 58.3%

Structure (SMILES): Nc1cc(Br)ccc1C(=O)N1CCC(O)(Cn2cnc3cc(Cl)ccc3c2=O)CC1
IC50 [2]: 46.3 µM | IC50 [4]: 30 µM | Activity [5]: Active | inhibition at 50 µM [6]: 52%

Structure (SMILES): O=C(c1ccccc1[N+](=O)[O-])N1CCC(O)(Cn2cnc3cc(Cl)ccc3c2=O)CC1
inhibition [3]: 4.29%

Structure (SMILES): Cc1ccc(S(=O)(=O)N2CCC(O)(Cn3cnc4cc(Cl)ccc4c3=O)CC2)cc1
inhibition [3]: 0.8%

Structure (SMILES): O=C(c1ccccn1)N1CCC(O)(Cn2cnc3cc(Cl)ccc3c2=O)CC1
IC50 [2]: > 50 µM | inhibition [3]: < 50%

Structure (SMILES): O=C(c1cccc(Cl)c1Cl)N1CCC(O)(Cn2cnc3cc(Cl)ccc3c2=O)CC1
Activity [4]: Active

Structure (SMILES): Nc1cc(Cl)ccc1C(=O)N1CCC(O)(Cn2cnc3cc(Cl)ccc3c2=O)CC1
inhibition [3]: 46.5% | Activity [4]: Active

Structure (SMILES): O=C(Cc1ccc(C(F)(F)F)cc1)N1CCC(O)(Cn2cnc3cc(Cl)ccc3c2=O)CC1
IC50 [2]: > 50 µM

Structure (SMILES): O=C(Cc1cccc2ccccc12)N1CCC(O)(Cn2cnc3cc(Cl)ccc3c2=O)CC1
IC50 [2]: > 50 µM

Structure (SMILES): O=C(c1ccc(O)cc1)N1CCC(O)(Cn2cnc3cc(Cl)ccc3c2=O)CC1
Activity [4]: Active | Activity [5]: Active

Structure (SMILES): O=C(c1cccc(Br)c1)N1CCC(O)(Cn2cnc3cc(Cl)ccc3c2=O)CC1
inhibition [3]: 42.2%

Structure (SMILES): O=C(c1ccc[nH]1)N1CCC(O)(Cn2cnc3cc(Cl)ccc3c2=O)CC1
IC50 [2]: > 50 µM | inhibition [3]: < 50%

Structure (SMILES): O=C(c1cccnc1)N1CCC(O)(Cn2cnc3cc(Cl)ccc3c2=O)CC1
IC50 [2]: > 50 µM | inhibition [3]: < 50%
